From PubChem
A selection: hits, their analogues and other compounds. The true share with any hit is near 1.8%.
M4 ag – CHRM4 agonism in calcium assay; CHO-K1 hM4/Gqi5, Fluo-8 calcium fluorescence; vehicle 0%, full acetylcholine response 100%; activation, % at 3 µM; 0.14% of 360,000 active; AID 624127;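 active = activation above the run mean over all test wells plus 3 SD, cut at about 32% in these data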;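 also: peak over basal fluorescence ratio per well then scaled between controls; 0% = DMSO wells and 100% = acetylcholine at EC100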
CHRM5 PAM – CHRM5 positive allosteric modulation; CHO-K1 hM5, Fluo-8 calcium, ACh EC20 PAM; 0% = ACh EC20, 100% = ACh EC100; activation, % at 3 µM; 0.3% of 360,000 active; AID 624038;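 active = activation above the run cutoff, the mean activation of all test compounds plus 3 SD, cut at about 18% in these data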
Target sequence (P08912 whole entry, looked up): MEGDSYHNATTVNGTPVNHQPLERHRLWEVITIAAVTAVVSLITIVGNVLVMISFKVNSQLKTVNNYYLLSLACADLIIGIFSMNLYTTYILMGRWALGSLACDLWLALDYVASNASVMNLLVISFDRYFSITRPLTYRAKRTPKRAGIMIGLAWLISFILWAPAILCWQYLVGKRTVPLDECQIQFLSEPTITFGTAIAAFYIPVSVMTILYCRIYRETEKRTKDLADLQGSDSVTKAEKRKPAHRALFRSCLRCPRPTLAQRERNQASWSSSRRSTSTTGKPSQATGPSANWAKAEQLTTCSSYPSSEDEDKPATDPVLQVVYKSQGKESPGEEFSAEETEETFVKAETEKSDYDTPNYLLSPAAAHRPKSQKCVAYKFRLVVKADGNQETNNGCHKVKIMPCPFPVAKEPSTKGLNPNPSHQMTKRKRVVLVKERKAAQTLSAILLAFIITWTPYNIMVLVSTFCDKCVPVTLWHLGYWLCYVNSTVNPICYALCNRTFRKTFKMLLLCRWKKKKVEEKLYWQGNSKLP
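Replicates: One well per compound, no replicates | System: Human M5 receptor in CHO-K1 cells | Benchmarks: Low control EC20 acetylcholine (0%), high control EC100 acetylcholine (100%) | Probe or stimulus: Acetylcholine, EC20 level | Times: Fluo-8 loading 80 min at 37 °C plus 30 min room temperature | Signal: Intracellular calcium via Fluo-8 fluorescence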
CHRM4 PAM – potentiates acetylcholine response at human M4 receptor; P08173; CHO-K1 hM4/Gqi5, Fluo-8 calcium fluorescence, ACh EC20; 0% = ACh EC20, 100% = maximal ACh; activation, % at 3 µM; 0.4% of 360,000 active;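 active = activation above its plate's cutoff, the mean activation of sample wells plus 3 SD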
CHRM5 agonist – agonists of human muscarinic M5 receptor (CHRM5); P08912; CHO-K1 hM5 cells, Fluo-8 calcium fluorescence; 0% DMSO wells, 100% maximal acetylcholine response; activation, % at 3 µM; 0.19% of 360,000 active; AID 624037;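 active = activation above the run's mean over test compounds plus 3 SD, cut at about 23% in these data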;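 also: signal is peak over basal fluorescence ratio across the kinetic read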
M4 antag – antagonists of human muscarinic M4 receptor (CHRM4). P08173. CHO-hM4 cells, ACh EC80, Fluo-8 calcium fluorescence. inhibition, % at 3 µM. 0.73% of 360,000 active. AID 624125;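 active = inhibition above its plate's cutoff, the mean inhibition of sample wells plus 3 SD, cut at about 27% in these data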;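 also: 0% = acetylcholine EC80 with DMSO and 100% = DMSO without agonist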
CHRM5 antagonist – antagonists of human muscarinic M5 receptor (CHRM5). P08912. AID 624040. 0.59% of 360,000 active. inhibition, % at 3 µM. CHO-hM5 cells, Fluo-8 calcium fluorescence, ACh EC80;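 active = inhibition above a per-plate cutoff, the mean of that plate's test compounds plus 3 SD, cut at about 27% in these data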;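 also: 0% = acetylcholine EC80 with DMSO and 100% = DMSO without agonist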
* = called active by the depositor.

Results for O=C(CC1C[C@H](C(=O)N2CCOCC2)[C@@]2(CCC3CCCC3)c3[nH]c4ccccc4c3CCN2C1=O)NCCCn1ccnc1 (some centres undefined) ?
M4 ag: -1; CHRM5 PAM: 1; CHRM4 PAM: -2; CHRM5 agonist: 1; M4 antag: 9; CHRM5 antagonist: 7

Results for CC(C)C[C@H]1CN=C(Nc2ccccc2)N1CCc1cccc(F)c1 ?
M4 ag: 126*; CHRM5 PAM: -40; CHRM4 PAM: -21; CHRM5 agonist: 74*; M4 antag: 62*; CHRM5 antagonist: 38*

What do the screens show for `OC1(c2cccs2)CN(c2ccc(Cl)cc2)C2=[N+]1CCCS2` (centres undefined)?
M4 ag: 1; CHRM5 PAM: 3; CHRM4 PAM: 2; CHRM5 agonist: -5; M4 antag: -1; CHRM5 antagonist: 11

Results for C[C@@H]1CN([C@@H](C)CO)C(=O)c2cc(Br)cnc2O[C@H]1CN(C)C(=O)Nc1ccccc1 ?
M4 ag: 1; CHRM5 PAM: -3; CHRM4 PAM: 3; CHRM5 agonist: 1; M4 antag: -10; CHRM5 antagonist: 5

How did CCC(C)(C)c1ccc(OCCCC[n+]2cccc(C)c2C)c(C(C)(C)CC)c1 do in these assays?
M4 ag: 9; CHRM5 PAM: -27; CHRM4 PAM: -16; CHRM5 agonist: -19; M4 antag: 62*; CHRM5 antagonist: 47*

How did CC(C)(C)N(Cc1ccccc1)C(=O)COC(=O)C1CCN(c2ccc(C(F)(F)F)cn2)CC1 do in these assays?
M4 ag: 2; CHRM5 PAM: -16; CHRM4 PAM: -7; CHRM5 agonist: -3; M4 antag: 7; CHRM5 antagonist: 4

Results for O=C(NCc1ccco1)c1ccc2c(=O)n(Cc3ccco3)c(SCC(=O)N3CCCC3)nc2c1 ?
M4 ag: -3; CHRM5 PAM: 0; CHRM4 PAM: -30; CHRM5 agonist: 2; M4 antag: 42*; CHRM5 antagonist: 1

What do the screens show for `Cc1nc2c(o1)CCc1ccccc1C2N1CCN(C)CC1` (centres undefined)?
M4 ag: 1; CHRM5 PAM: -43; CHRM4 PAM: -9; CHRM5 agonist: -10; M4 antag: 98*; CHRM5 antagonist: 98*

What do the screens show for `Cc1ccc(NC(=S)NCC2CCCO2)cc1` (centres undefined)?
M4 ag: 2; CHRM5 PAM: 0; CHRM4 PAM: 26*; CHRM5 agonist: -2; M4 antag: -3; CHRM5 antagonist: -10

What do the screens show for `C=CCC(O)(CCN1CCCCC1)c1ccccc1` (centres undefined)?
M4 ag: 0; CHRM5 PAM: -15; CHRM4 PAM: -24; CHRM5 agonist: -10; M4 antag: 33*; CHRM5 antagonist: 46*

What do the screens show for `O=C(CN1C(=O)c2cccnc2Oc2ccc(Cl)cc21)NCCCc1ccccc1`?
M4 ag: 17; CHRM5 PAM: -13; CHRM4 PAM: -9; CHRM5 agonist: 0; M4 antag: 12; CHRM5 antagonist: 16

How did CC(NS(=O)(=O)OCC(Cl)(Cl)Cl)c1ccc(C(C)(C)C)cc1 (centres undefined) do in these assays?
M4 ag: 4; CHRM5 PAM: -25; CHRM4 PAM: -13; CHRM5 agonist: -11; M4 antag: 45*; CHRM5 antagonist: 15

Results for O=C(NCc1ccccc1)C(=O)Nc1nc(C23CC4CC(CC(C4)C2)C3)cs1 ?
M4 ag: -1; CHRM5 PAM: -4; CHRM4 PAM: -8; CHRM5 agonist: 0; M4 antag: 26; CHRM5 antagonist: 2

What do the screens show for `CCOc1ncccc1C(=O)Nc1cc(S(=O)(=O)N2CCOCC2)ccc1N1CCCC1`?
M4 ag: 14; CHRM5 PAM: -8; CHRM4 PAM: -9; CHRM5 agonist: -3; M4 antag: -1; CHRM5 antagonist: 16

How did Cc1ccc(C(C)C)cc1NC(=O)Nc1ccc([N+](=O)[O-])cc1 do in these assays?
M4 ag: 19; CHRM5 PAM: -16; CHRM4 PAM: -14; CHRM5 agonist: 7; M4 antag: 20; CHRM5 antagonist: 28*

Results for CN(C)c1ccc(/C=C/c2ccc3c4ccccc4ccc3[n+]2-c2ccccc2)cc1 ?
M4 ag: 18; CHRM5 PAM: -28; CHRM4 PAM: -22; CHRM5 agonist: -1; M4 antag: 40*; CHRM5 antagonist: 43*

How did COc1ccccc1NC(=O)CSc1nnc(COc2ccccc2C)o1 do in these assays?
M4 ag: 3; CHRM5 PAM: 4; CHRM4 PAM: -24; CHRM5 agonist: -4; M4 antag: 100*; CHRM5 antagonist: 6

What do the screens show for `CCCc1nc2c3ccccc3ccn2c1Cc1ccccc1`?
M4 ag: 2; CHRM5 PAM: -22; CHRM4 PAM: -17; CHRM5 agonist: -7; M4 antag: 13; CHRM5 antagonist: 28*

How did COc1ccc(S(=O)(=O)NC(=O)C2(C)CCN2C(=O)Cc2cc(F)ccc2F)cc1 (centres undefined) do in these assays?
M4 ag: 1; CHRM5 PAM: -2; CHRM4 PAM: 6; CHRM5 agonist: 1; M4 antag: -4; CHRM5 antagonist: 7

Results for Cc1ccc(/C=N/NC(=O)NC2CCCCC2)o1 ?
M4 ag: 3; CHRM5 PAM: -12; CHRM4 PAM: -6; CHRM5 agonist: -1; M4 antag: 8; CHRM5 antagonist: 4

Results for CC1(c2ccc(OC(F)F)cc2)NC(=O)N(CC(=O)Nc2ccc(OC(F)F)cc2)C1=O (centres undefined) ?
M4 ag: 38*; CHRM5 PAM: 7; CHRM4 PAM: -7; CHRM5 agonist: 27*; M4 antag: 16; CHRM5 antagonist: 22

Results for CCOC(=O)CSc1nc(C)cc(C)c1C(N)=O ?
M4 ag: 0; CHRM5 PAM: 1; CHRM4 PAM: 5; CHRM5 agonist: -4; M4 antag: -3; CHRM5 antagonist: 7

Results for COc1ccc(NC(=O)c2ccco2)cc1N ?
M4 ag: 3; CHRM5 PAM: 20*; CHRM4 PAM: 5; CHRM5 agonist: -2; M4 antag: -9; CHRM5 antagonist: -2

Results for CC(C)Cn1c(=O)oc2ccccc21 ?
M4 ag: 4; CHRM5 PAM: 1; CHRM4 PAM: 20*; CHRM5 agonist: 0; M4 antag: -14; CHRM5 antagonist: -7

How did O=C(c1ccc(Cl)s1)N1CCN(C23CC4CC(CC(C4)C2)C3)CC1 do in these assays?
M4 ag: 0; CHRM5 PAM: 3; CHRM4 PAM: -12; CHRM5 agonist: -9; M4 antag: 5; CHRM5 antagonist: -23

What do the screens show for `NC(N)=NC1=NC(=O)/C(=C/c2ccccc2-n2cccn2)S1`?
M4 ag: 0; CHRM5 PAM: -1; CHRM4 PAM: 0; CHRM5 agonist: 3; M4 antag: 0; CHRM5 antagonist: 9
